High-throughput results deposited in PubChem BioAssay by several laboratories.
Efflux pump inh: inhibitors of Candida antifungal efflux pumps expressed in yeast. S. cerevisiae Candida pump triplex, Nile Red efflux. 0.44% of 330,000 active. inhibition, % at 10 µM;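 active means plate passing quality check with inhibition over a set limit, or well fluorescence over plate mean plus 4 SD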;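 further: Nile Red retained in pooled yeast measured as flow cytometry median fluorescence; 0% = buffer negative control and 100% = Enniatin B positive control; higher means more Nile Red kept so more efflux inhibition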
GSK3beta inhib: human GSK3beta kinase inhibition; P49841; GST-GSK3beta kinase, ADP-Glo luminescence, 60 min; hits give low values; activity score (negative = inhibition), % at 10 µM; 0.038% of 300,000 active;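 active means more than half of replicate wells score below -50%, meaning over 50% inhibition versus plate controls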;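 further: 0% = median DMSO wells and -100% = median GW8510 positive control wells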
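Test system – GST-tagged human GSK3beta kinase, cell-free · Incubation – 60 min enzyme reaction, room temperature · Signal – ADP-Glo luminescence · Also added – peptide substrate and ATP at 25 µM · Controls – DMSO neutral wells and GW8510 at 20 µM as positive · Buffer or medium – Tris/MgCl2 kinase buffer · Measure – Luminescence-derived activity versus plate DMSO and GW8510 wells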
PolyA inh: yeast polyadenylation inhibition; activity score, % at 12 µM; 0.02% of 300,000 active; S. cerevisiae SKY197-pL101 polyadenylation reporter, beta-gal luminescence; efflux-impaired pdr1/pdr3 knockout yeast; score 100 = 6 SD above DMSO; AID 1875;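 active means lowest replicate activity score at least 50, where 100 means six control SD above control mean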;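 further: yeast exposed to compound for 9 h at 30 °C; higher score means more reporter readthrough which indicates perturbed polyadenylation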
GSK3 alpha inh: blocks human GSK-3 alpha kinase; ADP-Glo luminescence, 60 min; inhibition, % at 10 µM; 0.1% of 320,000 active; AID 2650;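 active means more than half of replicates show inhibition above 20%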;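 further: GST-tagged GSK-3 alpha with peptide substrate and 25 µM ATP; 0% = DMSO neutral wells and 100% = GW8510 positive control wells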
Target sequence (P49840 whole entry, looked up): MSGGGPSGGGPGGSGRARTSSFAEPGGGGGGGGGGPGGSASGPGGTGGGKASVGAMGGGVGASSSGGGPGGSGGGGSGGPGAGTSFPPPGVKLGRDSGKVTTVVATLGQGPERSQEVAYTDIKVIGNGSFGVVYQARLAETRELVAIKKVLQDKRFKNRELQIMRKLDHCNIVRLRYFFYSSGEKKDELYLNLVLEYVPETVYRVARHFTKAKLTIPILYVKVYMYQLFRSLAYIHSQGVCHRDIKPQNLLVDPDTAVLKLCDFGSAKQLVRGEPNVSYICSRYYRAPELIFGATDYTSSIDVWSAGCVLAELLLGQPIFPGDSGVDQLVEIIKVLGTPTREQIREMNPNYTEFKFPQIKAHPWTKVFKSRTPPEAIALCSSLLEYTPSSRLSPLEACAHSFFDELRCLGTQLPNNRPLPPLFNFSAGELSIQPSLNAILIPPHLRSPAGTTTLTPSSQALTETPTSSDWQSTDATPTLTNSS
STK33 inh: blocks human STK33 kinase activity; Q9BYT3; purified STK33, MBP phosphorylation, ADP-Glo luminescence; inhibition, % at 10 µM; 0.073% of 320,000 active; AID 2661;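 active means inhibition at or above 25%, using the most active replicate where run in duplicate; inactive means inhibition below 25%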
Cmpd fluor yeast: compound fluorescence in yeast efflux pump counter-screen; shares compounds with Efflux pump inh; S. cerevisiae AD/pABC3, flow cytometry; fluorescence ratio to DMSO, % at 10 µM; 4% of 1,700 active; AID 588517;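 active means fluorescence ratio to DMSO above its plate's cutoff, the plate mean ratio plus 5 SD, cut at about 210% in these data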;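 further: unstained yeast with no Nile Red so the signal is compound autofluorescence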
CaMdr1 efflux inh: inhibitors of Candida albicans Mdr1 efflux pump; S. cerevisiae AD/CaMDR1, Nile Red efflux, flow cytometry; AID 588518; inhibition, % at 10 µM; 1% of 1,700 active; shares compounds with Efflux pump inh; in the data active means inhibition above about 26%;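 further: 0% = DMSO vehicle and 100% = reference inhibitor; higher means more Nile Red retained so more efflux inhibition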
Cdr2 pump inh: Candida Cdr2 efflux pump inhibition. Nile Red retention ratio vs DMSO, % at 10 µM. AID 588520. shares compounds with Efflux pump inh. 4% of 1,700 active. S. cerevisiae AD/CaCDR2, Nile Red retention, flow cytometry; in the data active means Nile Red retention ratio vs DMSO above about 190%;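 further: higher ratio means more blocking of Cdr2 efflux of the dye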
CaCdr1 efflux inh: inhibitors of Candida albicans Cdr1 efflux pump; inhibition, % at 10 µM; shares compounds with Efflux pump inh; S. cerevisiae AD/CaCDR1, Nile Red efflux, flow cytometry; AID 588522; 1% of 1,700 active;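 active means inhibition above the screen-wide mean plus twice its standard deviation, cut at about 32% in these data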
Active calls of the source: *. Compounds with a hit are over-represented: about 0.6% of the library has one in this group of screens.

Cc1c(-c2cccc(Cl)c2)nc2ccccc2c1C(=O)OC/C(O)=C(\C#N)c1nc2ccccc2[nH]1 was read as Efflux pump inh 2.5*, GSK3beta inhib 3, PolyA inh -2, GSK3 alpha inh 1, STK33 inh -2, Cmpd fluor yeast 108, CaMdr1 efflux inh 1, Cdr2 pump inh 116 and CaCdr1 efflux inh 1.
`CCOC(=O)C1C(=O)C=C(/C=C/c2ccc(N(C)C)cc2)CC1c1ccccc1` (stereo not drawn) gave Efflux pump inh 0.6*, GSK3beta inhib -1, PolyA inh 6, GSK3 alpha inh 3, STK33 inh 0, Cmpd fluor yeast 588*, CaMdr1 efflux inh 0, Cdr2 pump inh 125 and CaCdr1 efflux inh 0.
`Cc1ccc(C(=O)N2CCC3(CC2)Oc2ccc(F)cc2C(=O)C32CC(c3ccccc3)=NO2)s1` (stereo not drawn) gave Efflux pump inh 3, GSK3beta inhib -1, PolyA inh 9, GSK3 alpha inh -2 and STK33 inh 0.
O=C(COC(=O)c1ccc(S(=O)(=O)Nc2ccccc2)cc1)NCCN1C(=O)CSC1=O was read as Efflux pump inh 0, GSK3beta inhib 0, PolyA inh -5, GSK3 alpha inh -1 and STK33 inh -1.
Screening Cc1ccc(NC(=S)NC(=O)c2ccccc2)cc1NC(=S)NC(=O)c1ccccc1 returned Efflux pump inh 0.7*, GSK3beta inhib -2, PolyA inh 6, GSK3 alpha inh 1, STK33 inh -1, Cmpd fluor yeast 105, CaMdr1 efflux inh 0, Cdr2 pump inh 97 and CaCdr1 efflux inh 0.
`CCOC(=O)N1CCN(C(=O)COc2cccc3c2CCN(Cc2ccccc2F)C3=O)CC1` gave Efflux pump inh 2.7*, GSK3beta inhib 5, PolyA inh -3, GSK3 alpha inh 0, STK33 inh -1, Cmpd fluor yeast 113, CaMdr1 efflux inh 0, Cdr2 pump inh 106 and CaCdr1 efflux inh 0.
Screening c1ccc(CN2CCOCC2)cc1 returned Efflux pump inh 0, GSK3beta inhib 2, PolyA inh -4, GSK3 alpha inh 4 and STK33 inh -1.
`CCOc1ccc(OCc2ccc(C(=O)N(CC)CC)cc2)cc1` gave Efflux pump inh 0, GSK3beta inhib 4, PolyA inh 8, GSK3 alpha inh -5 and STK33 inh -1.
Screening COc1cc(OC)cc(C(=O)NC(=S)Nc2ccc3[nH]c(=O)[nH]c3c2)c1 returned Efflux pump inh 0, GSK3beta inhib 0, PolyA inh -2, GSK3 alpha inh -1 and STK33 inh -1.
For COc1cc(/C=C(\C#N)c2ccccn2)ccc1OCc1ccc(Cl)cc1 the results were Efflux pump inh 6.7*, GSK3beta inhib 0, PolyA inh 29, GSK3 alpha inh -1, STK33 inh 0, Cmpd fluor yeast 97, CaMdr1 efflux inh 0, Cdr2 pump inh 112 and CaCdr1 efflux inh 0.
For C=CCN1CCN(C(=O)c2cc3c(s2)CCCC3)CC1 the results were Efflux pump inh 0, GSK3beta inhib 2, PolyA inh -7, GSK3 alpha inh 2 and STK33 inh 0.
Screening COc1cc(C2C(C#N)=C(N)Oc3n[nH]c(-c4cccnc4)c32)ccc1OCC(N)=O (stereo not drawn) returned Efflux pump inh 0, GSK3beta inhib -18, PolyA inh -8, GSK3 alpha inh 4 and STK33 inh 1.
`Cc1ccc(CS(=O)(=O)Cc2ccc(C(=O)NCc3ccco3)o2)cc1` gave Efflux pump inh 0, GSK3beta inhib 1, PolyA inh -12, GSK3 alpha inh -2 and STK33 inh -1.
`N#C/C(=C/c1ccc(-c2ccc(S(N)(=O)=O)cc2)o1)C(=O)Nc1ccccc1` gave Efflux pump inh 9.7*, GSK3beta inhib 0, PolyA inh 5, GSK3 alpha inh -2, STK33 inh 1, Cmpd fluor yeast 98, CaMdr1 efflux inh 0, Cdr2 pump inh 91 and CaCdr1 efflux inh 0.
